Sampled rows, rich in hits. Any-hit rate of the full collection: about 1.8%.
CHRM4 agonist: CHRM4 agonism in calcium assay; P08173; hit rate 0.14% among 360,000; AID 624127; CHO-K1 hM4/Gqi5, Fluo-8 calcium fluorescence; vehicle 0%, full acetylcholine response 100%; activation, % at 3 µM;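 active = activation above the run mean over all test wells plus 3 SD, cut at about 32% in these data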;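 also: peak over basal fluorescence ratio per well then scaled between controls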
Target sequence (P08173 whole entry, looked up): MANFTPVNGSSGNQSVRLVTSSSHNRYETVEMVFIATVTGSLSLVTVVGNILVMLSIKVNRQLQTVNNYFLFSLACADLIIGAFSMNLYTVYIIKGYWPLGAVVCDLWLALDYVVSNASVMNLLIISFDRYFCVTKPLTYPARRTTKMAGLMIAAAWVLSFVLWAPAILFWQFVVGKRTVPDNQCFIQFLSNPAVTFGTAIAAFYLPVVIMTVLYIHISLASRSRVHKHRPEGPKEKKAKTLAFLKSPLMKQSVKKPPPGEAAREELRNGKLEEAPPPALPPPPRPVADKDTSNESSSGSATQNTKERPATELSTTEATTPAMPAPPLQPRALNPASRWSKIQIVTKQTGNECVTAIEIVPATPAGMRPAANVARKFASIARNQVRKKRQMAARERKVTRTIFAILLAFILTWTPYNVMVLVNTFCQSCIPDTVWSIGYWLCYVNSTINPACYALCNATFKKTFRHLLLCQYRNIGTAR
M5 antag: blocks acetylcholine activation of human M5 receptor | P08912 | CHO-hM5 cells, Fluo-8 calcium fluorescence, ACh EC80 | inhibition, % at 3 µM | hit rate 0.59% among 360,000;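 active = inhibition above a per-plate cutoff, the mean of that plate's test compounds plus 3 SD, cut at about 27% in these data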
M5 PAM: CHRM5 positive allosteric modulation; P08912; CHO-K1 hM5, Fluo-8 calcium, ACh EC20 PAM; 0% = ACh EC20, 100% = ACh EC100; activation, % at 3 µM; hit rate 0.3% among 360,000; AID 624038;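 active = activation above the run cutoff, the mean activation of all test compounds plus 3 SD, cut at about 18% in these data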
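System: CHO-K1 hM5 cells. Reagent: acetylcholine, EC20 level. Compound dosing: single dose, 3 µM nominal final test concentration. Timing: Post-acetylcholine fluorescence recording 140 s. Detection: Fluo-8 calcium fluorescence. Read-out: % activation, ACh-normalized. Benchmarks: ACh EC20 and EC100 wells. Repeats: singlicate, one well per test compound.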
CHRM5 agonist: CHRM5 agonism in calcium assay | P08912 | CHO-K1 hM5 cells, Fluo-8 calcium fluorescence; 0% DMSO wells, 100% maximal acetylcholine response | activation, % at 3 µM | hit rate 0.19% among 360,000;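 active = activation above the run's mean over test compounds plus 3 SD, cut at about 23% in these data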;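 also: signal is peak over basal fluorescence ratio across the kinetic read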
M4 antag: CHRM4 antagonism in calcium assay; P08173; hit rate 0.73% among 360,000; AID 624125; inhibition, % at 3 µM; CHO-hM4 cells, ACh EC80, Fluo-8 calcium fluorescence;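 active = inhibition above its plate's cutoff, the mean inhibition of sample wells plus 3 SD, cut at about 27% in these data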
M4 PAM: CHRM4 positive allosteric modulation | CHO-K1 hM4/Gqi5, Fluo-8 calcium fluorescence, ACh EC20; 0% = ACh EC20, 100% = maximal ACh | P08173 | activation, % at 3 µM | AID 624126 | hit rate 0.4% among 360,000;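 active = activation above its plate's cutoff, the mean activation of sample wells plus 3 SD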
A number is an active result; n = inactive.

SMILES	CHRM4 agonist	M5 antag	M5 PAM	CHRM5 agonist	M4 antag	M4 PAM
COc1ccccc1CCNC(=O)Cn1c(=O)oc2ccccc21	n	40	n	n	n	n
O=C(Nc1ccc(N2CCN(C(=O)c3ccc(Cl)cc3)CC2)cc1)c1cccnc1	n	n	n	n	n	n
CCCCNC(=O)CSc1nnc(Cc2ccc(Cl)c(Cl)c2)c(=O)[nH]1	n	n	n	n	n	n
NC(=O)c1cccc2c(=O)oc3ccccc3c12	n	n	19	n	n	n
Cc1ccccc1-n1nnnc1SCC(=O)NCC1(N2CCOCC2)CCCCC1	n	n	n	n	n	n
C=CC[C@H](CC(=O)N(CCO)Cc1ccccc1)C(=O)NC[C@H](OC(=O)[C@@H](CC=C)Cc1ccc(F)cc1)c1ccccc1	n	n	n	n	30	n
CC(C)O/C(=N/S(=O)(=O)c1ccc(Cl)cc1)c1ccccc1	n	n	n	n	n	n
S=C(Nc1ccc(Cl)c(Cl)c1)NC1CCN(Cc2ccccc2)CC1	46	33	n	n	38	n
CC(=O)c1c(O)cc(C)n(-c2ccc(F)cc2)c1=O	n	n	n	n	n	n
Cc1cc(C)n(-c2nc3c(c(=O)[nH]c(=O)n3C)n2CC(O)COc2ccc(Cl)cc2Cl)n1 (stereo not given)	n	n	22	n	n	n
COc1cc(/C=C/C(=O)OC(C)C(=O)Nc2c(C)n(C)n(-c3ccccc3)c2=O)ccc1O (stereo not given)	n	n	n	n	n	n
O=C1CSC(=Nc2cccc(Cl)c2Cl)N1	n	n	n	n	n	n
COc1ccc(C)cc1S(=O)(=O)N1CCN(C(=O)c2ncoc2-c2cccc(C)c2)CC1	n	28	n	n	n	n
CCCCN(CCCC)CCCN1CC(=O)N2[C@@H](Cc3c([nH]c4ccccc34)C2(C)C)C1=O	n	n	n	n	86	n
CCN(CC(=O)Nc1c(F)cccc1F)C(=O)CCNS(=O)(=O)c1ccc(C)c(C)c1	n	n	n	n	n	n
COc1ccc(C(=O)C2CCCN(Cc3cn(C)nc3-c3ccccc3)C2)cc1F (stereo not given)	82.3	n	n	n	39.8	n
CN1CCN(S(=O)(=O)c2ccc(NC(=O)Nc3cccc(Cl)c3)cc2)CC1	n	n	n	n	29	n
Cc1ccccc1CS(=O)(=O)c1ncc(Cl)c(C(=O)Nc2ccc(F)cc2)n1	n	n	n	n	29	n
CCOC(=O)Cn1cc(Cl)cc(C(=O)Nc2ccccc2)c1=O	n	n	n	n	n	n
COc1ccc(N(CC(=O)N/N=C/c2ccc(C(=O)O)cc2)S(=O)(=O)c2ccc(NC(C)=O)cc2)cc1	n	n	n	n	n	22
COC(=O)[C@]12CCCCC=C1N(Cc1ccco1)C(=O)[C@H](CC(=O)NCCc1ccccc1OC)C2	n	n	n	n	n	n
COc1ccc(CNC(=O)c2cccc3c(-c4cccc(C(N)=O)c4)coc23)cc1OC	n	27	n	n	n	n
COc1ccccc1OC(C)C(=O)Nc1nc(-c2ccc(S(=O)(=O)N3CCOCC3)cc2)cs1 (stereo not given)	n	n	n	n	n	n
CCNCCC(=O)N1c2ccccc2Sc2ccc(C(F)(F)F)cc21	n	99.8	n	n	95.7	n
OCC1(Cc2ccccc2)CCN(Cc2ccc(-c3ccco3)cc2)CC1	n	n	n	n	30	n
SMILES	CHRM4 agonist	M5 antag	M5 PAM	CHRM5 agonist	M4 antag	M4 PAM
CC(C)(C)NC(=O)CN(Cc1ccc2c(c1)OCO2)C(=O)CNS(=O)(=O)c1ccc(F)cc1	n	n	27	n	n	45
CCOc1ccc(NS(=O)(=O)c2ccc(C(=O)NCc3ccccn3)cc2)cc1	n	n	n	32.5	n	n
Cc1cccc(NC(=S)NC2CCN(Cc3ccccc3)CC2)c1C	n	n	n	n	n	24
O=c1oc2cc(O)ccc2cc1S(=O)(=O)c1ccccc1	n	n	n	n	n	n
O=C(/C=C/c1ccco1)N1CCC(Cc2ccccc2)CC1	n	n	n	n	n	n
COc1ccc(C(C)(O)c2nc(-c3ccc(OC)c(OC)c3)cs2)cc1 (stereo not given)	n	n	n	n	n	24.9
CCN(C1CCS(=O)(=O)C1)S(=O)(=O)c1ccc2ccccc2c1 (stereo not given)	n	n	n	n	n	n
O=C(OCC(=O)N1CCCC1=O)c1cccc(S(=O)(=O)N2CCOCC2)c1	n	n	32	n	n	n
Nc1cc([N+](=O)[O-])ccc1Nc1ccc(O)cc1	n	32	n	n	n	n
CCN(CC)CCNC(=O)c1ccc2c(=O)n(C3CCCC3)c(=S)[nH]c2c1	n	n	n	n	27	n
CCOC(=O)C1CCN(c2cc3c(cc2NC(=O)c2ccccc2Cl)n(C)c(=O)n3C)CC1	n	n	n	n	n	n
Nc1ccc(-c2nc3ccc(N)cc3[nH]2)cc1	n	n	n	n	n	n
C[N+]1(CCOC(=O)C2(c3ccccc3)CCCC2)CCCCC1	n	98	n	n	97	n
O=C(O)COc1ccc(/C=C2\SC(=Nc3ccccc3)N(c3ccccc3)C2=O)cc1	n	n	n	n	30	n
COc1ccc(NC(=O)Nc2ccc(F)c(Cl)c2)cc1	n	35	n	n	n	n
COC(=O)C1CCN(c2cc(=O)n(Cc3ccc(F)cc3)c(=O)[nH]2)CC1	n	n	n	n	n	n
CCN(C(=O)Cn1c(Cl)nc2c1c(=O)n(C)c(=O)n2C)C1CCCCC1	n	n	n	n	n	n
Cc1ccc(C(=O)NC(=S)NNC(=O)c2ccccc2O)cc1	n	n	n	n	n	n
COc1ccc(Cl)cc1N1CC(c2nc3ccccc3[nH]2)CC1=O (stereo not given)	n	n	n	n	n	n
Cc1ccc(C)c(NC(=O)CN(C)C(C)C(=O)N2CC(C)CC(C)C2)c1 (stereo not given)	n	n	19.1	n	n	n
CCC(Oc1nc2ccccc2nc1-c1ccccc1NC(C)=O)C(=O)c1ccccc1 (stereo not given)	n	n	n	n	n	33
O=S(=O)(Nc1cccc2cccnc12)c1ccc(S(=O)(=O)N2CCCC2)cc1	n	n	n	n	31	n
CC(NC(=O)c1ccco1)C(=O)N1CCCCC1 (stereo not given)	n	n	n	n	n	n
O=C(O)c1cccc(Cn2cc(Br)cn2)c1	n	n	n	n	n	n
CCC1CCCCN1S(=O)(=O)c1ccc([N+](=O)[O-])cc1 (stereo not given)	n	n	n	n	28	n
COc1ccc(NC(=O)/C(=C\c2ccc(OS(=O)(=O)c3ccc(C)cc3)cc2)NC(=O)c2ccccc2)cc1	n	n	n	n	n	n
CN1C(=O)/C(=C/c2ccccc2OCc2ccc(F)cc2)N(C)C1=S	n	77	n	n	97	n
CN(C)CC/C=C1\c2ccccc2Sc2cc(F)c(Cl)cc21	n	100	n	n	99	n
CC(C)(C)OC(=O)N(CCc1ccccc1)Cc1cccc(OCc2cccc(NC(=O)c3ccccc3)c2)c1	n	n	n	n	n	n
O=C(c1cnn2c(C(F)F)cc(C3CC3)nc12)N1CCCC1	n	n	n	n	n	34

From PubChem
